# Calls of active or inactive are those of the source.
# Columns and labels:
# [1] = Partition coefficient (logP); assay type: physicochemical; conditions: octanol/water
# [2] = target: T1, GABA-A receptor; anion channel (Rattus norvegicus) (UniProt O09028+P15431+P18506+P18508+P19969+P20236+P23574+P23576+P28471+P28473+P30191+P62813+P63079+P63138+Q91ZM7+Q9ES14); assay: Displacement of [3H]GABA from Gamma-aminobutyric acid A receptor binding sites in brain homogenates (relative to 1 mM GABA) at 100 uM; assay type: tissue-based
# Summary of the method: (§1)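 Male Sprague-Dawley rat brain, frozen, homogenized in 50 mM Tris-citrate (pH 7.1 at 4 °C). Membranes treated with 0.05% Triton X-100 for 30 min at 37 °C and resuspended at 0.5–1.0 mg/mL protein. Incubated with 8 nM [3H]GABA for 5 min at 4 °C, stopped by centrifugation, and counted by scintillation. Test concentration 100 µM. Expressed as percent of the inhibition given by 1 mM GABA. Mean of two experiments, each in triplicate.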
# Mus musculus [3] = assay: In vivo anticonvulsant activity against pentylene tetrazole seizure threshold(SMC) in mice 4 hr after sc administration; inactive at 600 mg/kg; assay type: functional, organism-based; design: dose 600 mg/kg
# Mus musculus [4] = assay: In vivo anticonvulsant activity against pentylene tetrazole seizure threshold(SMC) in mice 0.5 hr after sc administration; inactive at 600 mg/kg; assay type: functional, organism-based; design: dose 600 mg/kg
# [5] = target: T1, GABA-A receptor; anion channel (Rattus norvegicus); assay: Displacement of [3H]-GABA from Gamma-aminobutyric acid A receptor binding sites in brain homogenates (relative to 1 mM GABA) at 100 uM; assay type: tissue-based; summary of the method: as §1
# [6] = target: GABA B receptor (Rattus norvegicus) (UniProt Q9Z0U4+O88871); assay: Displacement of [3H]GABA from GABA-B binding sites in brain homogenates (relative to 100 uM baclofen) at 100 uM; assay type: tissue-based
# Summary of the method: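 Rat brain membrane binding (male Sprague-Dawley) using 10 nM [3H]GABA, with 100 µM isoguvacine present to block GABA-A sites. Test concentration 100 µM. Percent inhibition expressed relative to 100 µM baclofen. Mean of two separate experiments, each in triplicate.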
# Mus musculus [7] = assay: In vivo neurotoxicity at 600 mg/kg, number of animals exhibiting neurotoxicity in the rotarod test / number of animals tested at 0.5 hr; assay type: toxicity, organism-based; design: dose 600 mg/kg
# Mus musculus [8] = assay: In vivo anticonvulsant activity against electric shock induced seizures(MES) in mice 4 hr after ip administration; inactive at 600 mg/kg; assay type: functional, organism-based; design: dose 600 mg/kg
# Mus musculus [9] = assay: In vivo neurotoxicity at 600 mg/kg, number of animals exhibiting neurotoxicity in the rotarod test / number of animals tested 4 hr; assay type: toxicity, organism-based; design: dose 600 mg/kg
# Mus musculus [10] = assay: In vivo anticonvulsant activity against electric shock induced seizures(MES) in mice 0.5 hr after ip administration; inactive at 600 mg/kg; assay type: functional, organism-based; design: dose 600 mg/kg
# Mus musculus [11] = assay: In vivo anticonvulsant activity against electric shock induced seizures(MES) in mice; 104-131; assay type: functional
# Mus musculus [12] = assay: In vivo neurotoxicity at 600 mg/kg, number of animals exhibiting neurotoxicity in the rotarod test / number of animals tested at 0.5 hr; 0/4; assay type: toxicity, organism-based; design: dose 600 mg/kg
# Mus musculus [13] = assay: In vivo neurotoxicity at 600 mg/kg, number of animals exhibiting neurotoxicity in the rotarod test / number of animals tested 4 hr; 0/2; assay type: toxicity, organism-based; design: dose 600 mg/kg
# Mus musculus [14] = assay: In vivo anticonvulsant activity against pentylene tetrazole seizure threshold(SMC) in mice 4 hr after sc administration; + indicates activity at 600 mg/kg.; assay type: functional, organism-based; design: dose 600 mg/kg
# Mus musculus [15] = assay: In vivo anticonvulsant activity against electric shock induced seizures(MES) in mice 0.5 hr after ip administration; ++ indicates activity at 300 mg/kg.; assay type: functional, organism-based; design: dose 300 mg/kg
# Mus musculus [16] = assay: In vivo anticonvulsant activity against pentylene tetrazole seizure threshold(SMC) in mice 0.5 hr after sc administration; + indicates activity at 600 mg/kg.; assay type: functional, organism-based; design: dose 600 mg/kg
# Mus musculus [17] = assay: In vivo neurotoxicity at 600 mg/kg, number of animals exhibiting neurotoxicity in the rotarod test / number of animals tested 4 hr; 1/2; assay type: toxicity, organism-based; design: dose 600 mg/kg
# Mus musculus [18] = assay: In vivo neurotoxicity at 600mg/kg, number of animals exhibiting neurotoxicity in the rotarod test / number of animals tested 0.5 hr; 4/4; assay type: toxicity, organism-based
# Mus musculus [19] = assay: In vivo anticonvulsant activity against electric shock induced seizures(MES) in mice 4 hr after ip administration; + indicates activity at 600 mg/kg.; assay type: functional, organism-based; design: dose 600 mg/kg
# Mus musculus [20] = assay: In vivo neurotoxicity at 600 mg/kg, number of animals exhibiting neurotoxicity in the rotarod test / number of animals tested 4 hr; 2/2; assay type: toxicity, organism-based; design: dose 600 mg/kg
# Mus musculus [21] = assay: In vivo neurotoxicity at 600 mg/kg, number of animals exhibiting neurotoxicity in the rotarod test / number of animals tested at 0.5 hr; 4/4; assay type: toxicity, organism-based; design: dose 600 mg/kg
# Mus musculus [22] = assay: In vivo anticonvulsant activity against pentylene tetrazole seizure threshold(SMC) in mice 0.5 hr after sc administration; active at 600 mg/kg; assay type: functional, organism-based; design: dose 600 mg/kg
# Mus musculus [23] = assay: In vivo anticonvulsant activity against electric shock induced seizures(MES) in mice 4 hr after ip administration; active at 300 mg/kg; assay type: functional, organism-based; design: dose 300 mg/kg
# Mus musculus [24] = assay: In vivo anticonvulsant activity against electric shock induced seizures(MES) in mice 0.5 hr after ip administration; active at 300 mg/kg; assay type: functional, organism-based; design: dose 300 mg/kg
# Mus musculus [25] = assay: In vivo anticonvulsant activity against pentylene tetrazole seizure threshold(SMC) in mice 4 hr after sc administration; indicates inactive at 600 mg/kg; assay type: functional, organism-based; design: dose 600 mg/kg
# Mus musculus [26] = assay: In vivo neurotoxicity at 600 mg/kg, number of animals exhibiting neurotoxicity in the rotarod test / number of animals tested at 4 hr; 0/2; assay type: toxicity, organism-based; design: dose 600 mg/kg
# Mus musculus [27] = assay: In vivo anticonvulsant activity against electric shock induced seizures(MES) in mice 0.5 hr after ip administration; indicates inactive at 600 mg/kg; assay type: functional, organism-based; design: dose 600 mg/kg
# Mus musculus [28] = assay: In vivo anticonvulsant activity against electric shock induced seizures(MES) in mice 4 hr after ip administration; indicates inactive at 600 mg/kg; assay type: functional, organism-based; design: dose 600 mg/kg
# Mus musculus [29] = assay: In vivo anticonvulsant activity against pentylenetetrazole seizure threshold(SMC) in mice 0.5 hr after sc administration; indicates inactive at 600 mg/kg; assay type: functional, organism-based; design: dose 600 mg/kg
# Mus musculus [30] = assay: In vivo anticonvulsant activity against electric shock induced seizures(MES) in mice 0.5 hr after ip administration; active at 600 mg/kg; assay type: functional, organism-based; design: dose 600 mg/kg
structure (smiles),measurement,setting,value
COP(=S)(OC)Oc1ccc([N+](=O)[O-])cc1 [METHYL PARATHIONE],logP,[1],2.51
COP(=S)(OC)Oc1cccc(NC(C)=O)c1,inhibition,[2],inactive
COP(=O)(OC)Oc1ccc([N+](=O)[O-])cc1Cl,logP,[1],1.83
CC(=O)Nc1ccccc1OP(=O)(Oc1ccccc1)Oc1ccccc1,Anticonvulsant activity,Mus musculus [3],inactive
same,Anticonvulsant activity,Mus musculus [4],inactive
same,inhibition,[5],54%
same,inhibition,[6],36%
same,Toxicity,Mus musculus [7],Not Active
same,Anticonvulsant activity,Mus musculus [8],inactive
same,Toxicity,Mus musculus [9],Not Active
same,Anticonvulsant activity,Mus musculus [10],inactive
COP(=S)(OC)Oc1cc(C)c([N+](=O)[O-])c(C)c1,logP,[1],3.89
CCOP(=S)(OCC)Oc1ccc([N+](=O)[O-])cc1 [PARATHION],logP,[1],2.98
CCc1cc(OP(=O)(OC)OC)ccc1[N+](=O)[O-],logP,[1],2.19
CN1C(=O)CC(c2ccccc2)C1=O (centres undefined) [PHENSUXIMIDE],ED50,Mus musculus [11],112 mg/kg
Nc1cccc(P(=O)(O)O)c1,Toxicity,Mus musculus [12],0
same,Toxicity,Mus musculus [13],0
CCOP(=O)(OCC)c1cccc(N)c1,Anticonvulsant activity,Mus musculus [14],activity at 300 mg/kg
same,Anticonvulsant activity,Mus musculus [15],activity at 300 mg/kg
same,Anticonvulsant activity,Mus musculus [16],activity at 300 mg/kg
same,Toxicity,Mus musculus [17],1
same,Toxicity,Mus musculus [18],4
same,Anticonvulsant activity,Mus musculus [19],activity at 300 mg/kg
CC(C)OP(=O)(OC(C)C)c1cccc(N)c1,Toxicity,Mus musculus [20],2
same,Anticonvulsant activity,Mus musculus [15],activity at 300 mg/kg
same,Toxicity,Mus musculus [21],4
same,Anticonvulsant activity,Mus musculus [19],activity at 300 mg/kg
CC(CNP(=O)(Oc1ccccc1)Oc1ccccc1)NP(=O)(Oc1ccccc1)Oc1ccccc1 (centres undefined),inhibition,[6],20%
NCCOP(=O)(O)Oc1ccccc1,Anticonvulsant activity,Mus musculus [3],inactive
same,Anticonvulsant activityAnticonvulsant activity,Mus musculus [4],inactive
same,inhibition,[5],13%
same,inhibition,[6],40%
same,Anticonvulsant activity,Mus musculus [8],inactive
same,Anticonvulsant activity,Mus musculus [10],inactive
CCOP(=O)(OCC)Oc1ccc([N+](=O)[O-])cc1 [PARAOXON],logP,[1],1.64
CCOP(=O)(OCC)Oc1ccccc1NC(C)=O,Anticonvulsant activity,Mus musculus [22],active at 300 mg/kg
same,Anticonvulsant activity,Mus musculus [23],active at 300 mg/kg
same,Anticonvulsant activity,Mus musculus [24],active at 300 mg/kg
COP(=O)(OC)Oc1ccc([N+](=O)[O-])c(C)c1 [FENITROXON],logP,[1],1.69
NCCOP(=O)(O)c1ccccc1,Anticonvulsant activity,Mus musculus [25],inactive
same,Toxicity,Mus musculus [26],0
same,Toxicity,Mus musculus [12],0
same,inhibition,[5],15%
same,inhibition,[6],16%
same,Anticonvulsant activity,Mus musculus [27],inactive
same,Anticonvulsant activity,Mus musculus [28],inactive
same,Anticonvulsant activity,Mus musculus [29],inactive
COP(=O)(OC)Oc1cc(C)c([N+](=O)[O-])c(C)c1,logP,[1],2.57
CC1(C)COP(=S)(c2ccccc2)N1 (centres undefined),Anticonvulsant activity,Mus musculus [30],active at 600 mg/kg
same,inhibition,[6],15%
Nc1cccc(P(=O)(Oc2ccccc2)Oc2ccccc2)c1,inhibition,[6],51%
NCCCP(=O)(O)O,Anticonvulsant activity,Mus musculus [3],inactive
same,Anticonvulsant activity,Mus musculus [4],inactive
same,inhibition,[5],12%
same,inhibition,[6],91%
same,Toxicity,Mus musculus [7],Not Active
same,Anticonvulsant activity,Mus musculus [8],inactive
same,Toxicity,Mus musculus [9],Not Active
same,Anticonvulsant activity,Mus musculus [10],inactive

# Reference: ChEMBL document CHEMBL1122654, “Phosphorus analogues of gamma-aminobutyric acid, a new class of anticonvulsants” (J Med Chem, 1984)
